Test results as given in ChEMBL document CHEMBL5724801, “EUbOPEN Chemogenomics Library - Multiplex” (2024).
Where “and” joins values, the source holds several entries; their conditions need not be identical. Equal entries are not always repeated.

Tested on: U2OS
Test: Multiplex assay against U2OS
Format: toxicity, cell-based
Conditions: human
Method in brief: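 At seeding, live cells were stained with Hoechst33342, BioTracker Green Microtubule Cytoskeleton Dye, MitoTracker Red and Annexin V Alexa Fluor 680. After compound addition they were imaged on a CQ1 microscope at 37°C and 5% CO2, and CellPathfinder machine-learning gating sorted them into Hoechst high-intensity objects or normal cells, with normal cells further split into healthy, pyknosed or fragmented nuclei and pyknosed cells into mitotic or apoptotic. Tubulin, mitochondrial-mass and membrane-permeability phenotypes are given as per cents of cells with healthy nuclei.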

[1] = 12 h, 1 µM, compound concentration 1 uM
[2] = 12 h, 10 µM, compound concentration 10 uM
[3] = 24 h, 1 µM, compound concentration 1 uM
[4] = 24 h, 10 µM, compound concentration 10 uM
[5] = 48 h, 1 µM, compound concentration 1 uM
[6] = 48 h, 10 µM, compound concentration 10 uM

Q: `CSCC[C@H](NC=O)C(=O)N[C@@H](CC(C)C)C(=O)N[C@@H](Cc1ccccc1)C(=O)O` was tested. Which “Population Apoptotic (%)” value [1] did it give?
A: 73% and 100%

Q: And the “Population Fragmented Nuclei (%)” value [1]?
A: 29% and 17%

Q: And the “Population Healthy Nuclei (%)” value [1]?
A: 75%

Q: What about the “Population Mitochondria Different-Phenotype (%)” value [1] of the same compound?
A: 4% and 3%

Q: What about the “Total Cell Count” value [1] of the same compound?
A: 254 and 135

Q: And the “Population Apoptotic (%)” value [2]?
A: 69% and 90%

Q: What about the “Population Fragmented Nuclei (%)” value [2] of the same compound?
A: 23% and 16%

Q: What about the “Population Healthy Nuclei (%)” value [2] of the same compound?
A: 70% and 74%

Q: And the “Population Membrane Permeable-Phenotype (%)” value [2]?
A: 4%

Q: What about the “Population Mitochondria Different-Phenotype (%)” value [2] of the same compound?
A: 1% and 2%

Q: What about the “Population Mitotic Cells (%)” value [2] of the same compound?
A: 30%

Q: What about the “Total Cell Count” value [2] of the same compound?
A: 202 and 123

Q: What about the “Population Apoptotic (%)” value [3] of the same compound?
A: 91% and 90%

Q: And the “Population Fragmented Nuclei (%)” value [3]?
A: 24% and 17%

Q: And the “Population Healthy Nuclei (%)” value [3]?
A: 75%

Q: And the “Population Mitochondria Different-Phenotype (%)” value [3]?
A: 3% and 0%

Q: And the “Population Mitotic Cells (%)” value [3]?
A: 8%

Q: And the “Total Cell Count” value [3]?
A: 288 and 147

Q: What about the “Population Apoptotic (%)” value [4] of the same compound?
A: 76% and 100%

Q: And the “Population Fragmented Nuclei (%)” value [4]?
A: 23% and 19%

Q: What about the “Population Healthy Nuclei (%)” value [4] of the same compound?
A: 68% and 70%

Q: And the “Population Membrane Permeable-Phenotype (%)” value [4]?
A: 8%

Q: And the “Population Mitochondria Different-Phenotype (%)” value [4]?
A: 1% and 2%

Q: And the “Population Mitotic Cells (%)” value [4]?
A: 23% and 0%

Q: And the “Total Cell Count” value [4]?
A: 247 and 147

Q: And the “Population Fragmented Nuclei (%)” value [5]?
A: 16% and 18%

Q: What about the “Population Healthy Nuclei (%)” value [5] of the same compound?
A: 75% and 68%

Q: And the “Population Membrane Permeable-Phenotype (%)” value [5]?
A: 4%

Q: And the “Population Mitochondria Different-Phenotype (%)” value [5]?
A: 3% and 1%

Q: What about the “Total Cell Count” value [5] of the same compound?
A: 411 and 202

Q: What about the “Population Apoptotic (%)” value [6] of the same compound?
A: 90% and 100%

Q: What about the “Population Fragmented Nuclei (%)” value [6] of the same compound?
A: 20% and 53%

Q: What about the “Population Healthy Nuclei (%)” value [6] of the same compound?
A: 70% and 25%

Q: What about the “Population Mitotic Cells (%)” value [6] of the same compound?
A: 9% and 0%

Q: Which results are given for `O=C1N=C(NCc2cccs2)S/C1=C\c1ccc2ncccc2c1`?
A: Population Apoptotic (%) [1]: 36.36% and 33.33%; Population Fragmented Nuclei (%) [1]: 2.87% and 8.81%; Population Healthy Nuclei (%) [1]: 87.42% and 78.76%; Population Hoechst High Intensity Objects (%) [1]: 0%; Population Membrane Permeable-Phenotype (%) [1]: 0.51% and 3.95%; Population Mitotic Cells (%) [1]: 63.64% and 66.67%; Population Normal (%) [1]: 100%; Population Pyknosed Nuclei (%) [1]: 9.71% and 12.44%; Population Tubulin-Different-Phenotype (%) [1]: 1.01% and 1.97%; Total Cell Count [1]: 453 and 193; Population Apoptotic (%) [2]: 55% and 44%; Population Fragmented Nuclei (%) [2]: 1.99% and 5.59%; Population Healthy Nuclei (%) [2]: 91.39% and 78.88%; Population Hoechst High Intensity Objects (%) [2]: 0%; Population Membrane Permeable-Phenotype (%) [2]: 16.67% and 19.69%; Population Mitotic Cells (%) [2]: 45% and 56%; Population Normal (%) [2]: 100%; Population Pyknosed Nuclei (%) [2]: 6.62% and 15.53%; Population Tubulin-Different-Phenotype (%) [2]: 18.48% and 14.96%; Total Cell Count [2]: 302 and 161; Population Apoptotic (%) [3]: 37.5% and 40.54%; Population Fragmented Nuclei (%) [3]: 1.66% and 6.39%; Population Healthy Nuclei (%) [3]: 87.71% and 79.7%; Population Hoechst High Intensity Objects (%) [3]: 0%; Population Membrane Permeable-Phenotype (%) [3]: 0.95% and 5.19%; Population Mitochondria Different-Phenotype (%) [3]: 0.19% and 9.91%; Population Mitotic Cells (%) [3]: 62.5% and 59.46%; Population Normal (%) [3]: 100%; Population Pyknosed Nuclei (%) [3]: 10.63% and 13.91%; Population Tubulin-Different-Phenotype (%) [3]: 0.38% and 1.42%; Total Cell Count [3]: 602 and 266; Population Apoptotic (%) [4]: 68.42%; Population Fragmented Nuclei (%) [4]: 4.38% and 8.12%; Population Healthy Nuclei (%) [4]: 76.43% and 68.12%; Population Hoechst High Intensity Objects (%) [4]: 0%; Population Membrane Permeable-Phenotype (%) [4]: 10.57% and 12.84%; Population Mitotic Cells (%) [4]: 31.58%; Population Normal (%) [4]: 100%; Population Pyknosed Nuclei (%) [4]: 19.19% and 23.75%; Population Tubulin-Different-Phenotype (%) [4]: 13.66% and 9.17%; Total Cell Count [4]: 297 and 160; Population Apoptotic (%) [5]: 47.06% and 45.1%; Population Fragmented Nuclei (%) [5]: 4.77% and 4%; Population Healthy Nuclei (%) [5]: 86.23% and 84%; Population Hoechst High Intensity Objects (%) [5]: 0.09% and 0%; Population Membrane Permeable-Phenotype (%) [5]: 0.92% and 1.96%; Population Mitochondria Different-Phenotype (%) [5]: 0.1% and 4.48%; Population Mitotic Cells (%) [5]: 52.94% and 54.9%; Population Normal (%) [5]: 99.91% and 100%; Population Pyknosed Nuclei (%) [5]: 9% and 12%; Population Tubulin-Different-Phenotype (%) [5]: 0.82% and 0.28%; Total Cell Count [5]: 1134 and 425; Population Apoptotic (%) [6]: 81.63% and 92.42%; Population Fragmented Nuclei (%) [6]: 10.65% and 9.25%; Population Healthy Nuclei (%) [6]: 57.74% and 52.6%; Population Hoechst High Intensity Objects (%) [6]: 0%; Population Membrane Permeable-Phenotype (%) [6]: 3.91% and 5.49%; Population Mitotic Cells (%) [6]: 18.37% and 7.58%; Population Normal (%) [6]: 100%; Population Pyknosed Nuclei (%) [6]: 31.61% and 38.15%; Total Cell Count [6]: 310 and 173
